Tests used:
Assay type in all cases: functional
6C3HED [1] = assay: Inhibition of tumor growth of 6C3HED lymphosarcoma tumor cell line in mice at a dose of 300 mg/kg given orally (daily x 8); conditions: Mus musculus, route oral
Method in brief: (§1)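 C3H mice received subcutaneous 1-2 mm 6C3HED lymphosarcoma fragments, which grew for 1 day before treatment. The agent was suspended in 2.5% emulphor and given by oral gavage once daily on days 2-9. On day 10, intact tumors were measured by calipers to estimate tumor weight. Percent inhibition was taken from treated versus untreated control tumor weights, mostly with 10 mice per group.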

6C3HED [2] = assay: Inhibition of tumor growth of 6C3HED lymphosarcoma tumor cell line in mice at a dose of 150 mg/kg given orally(daily x 8); conditions: Mus musculus, po; method in brief: as §1
CX-1 = assay: Inhibition of tumor growth of CX-1 cell line at 600 mg/kg; conditions: Homo sapiens
Mus musculus = assay: Lethal dose against C3H mouse with subcutaneously implanted 6C3HED lymphosarcoma; conditions: sc
Method in brief: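 C3H mice bearing subcutaneously implanted 6C3HED lymphosarcoma fragments (1-2 mm), grown 1 day before treatment. Compound suspended in 2.5% emulphor and given po by gavage daily × 8 (days 2-9). Deaths from drug toxicity were recorded to give the lethal dose.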

6C3HED [3] = assay: Inhibition of tumor growth of 6C3HED lymphosarcoma tumor cell line in mice at a dose of 200 mg/kg given orally(daily x 8); conditions: Mus musculus, po; method in brief: as §1

SMILES | inhibition in vivo at 300 mg/kg (6C3HED [1]) | inhibition in vivo at 150 mg/kg (6C3HED [2]) | inhibition in vivo at 600 mg/kg (CX-1) | LD50 (Mus musculus) | inhibition in vivo at 200 mg/kg (6C3HED [3])
Cc1ccc(S(=O)(=O)NC(=O)Nc2ccc(Cl)c(Cl)c2)s1 | 61% | 24% |  |  | 
CCc1ccc(S(=O)(=O)NC(=O)Nc2ccc(Cl)cc2)o1 | 80% | 57% |  |  | 
O=C(Nc1ccc(Cl)cc1)NS(=O)(=O)c1cccs1 | 66% | 16% |  |  | 
CCc1ccc(S(=O)(=O)NC(=O)Nc2ccc(Cl)cc2)[nH]1 | 56% |  |  |  | 
CCc1ccc(S(=O)(=O)NC(=O)Nc2ccc(Cl)cc2)s1 | 89% | 57% |  |  | 
O=C(Nc1ccc(Cl)cc1)NS(=O)(=O)c1scc2c1CCCC2 | 15% | 0% |  |  | 
O=C(Nc1ccc(Cl)cc1)NS(=O)(=O)c1cc(Br)c(Br)s1 | 52% | 25% |  |  | 
O=C(Nc1ccc(Cl)cc1)NS(=O)(=O)c1cc2c(s1)CCC2 | 16% | 16% |  |  | 
CCOc1ccc(S(=O)(=O)NC(=O)Nc2ccc(Cl)cc2)s1 | 96% | 69% |  |  | 
O=C(Nc1ccc(Cl)cc1)NS(=O)(=O)c1ccc(Cl)s1 | 89% | 58% |  |  | 
CSc1ccc(S(=O)(=O)NC(=O)Nc2ccc(Cl)cc2)s1 | 62% | 29% |  |  | 
CC(C)(C)c1ccc(S(=O)(=O)NC(=O)Nc2ccc(Cl)cc2)s1 | 10% | 7% |  |  | 
Cc1ccsc1S(=O)(=O)NC(=O)Nc1ccc(Cl)cc1 | 62% | 17% |  |  | 
CC(C)c1ccc(S(=O)(=O)NC(=O)Nc2ccc(Cl)cc2)s1 | 63% | 42% |  |  | 
CCCc1ccc(S(=O)(=O)NC(=O)Nc2ccc(Cl)cc2)s1 | 39% | 38% |  |  | 
CCc1csc(S(=O)(=O)NC(=O)Nc2ccc(Cl)cc2)c1 | 93% | 55% |  |  | 
CCCOc1ccc(S(=O)(=O)NC(=O)Nc2ccc(Cl)cc2)s1 | 63% | 44% |  |  | 
COc1csc(S(=O)(=O)NC(=O)Nc2ccc(Cl)cc2)c1 | 69% | 36% |  |  | 
O=C(Nc1ccc(Cl)cc1)NS(=O)(=O)c1scc2c1CCC2 | 51% | 36% |  |  | 
Cc1cc(S(=O)(=O)NC(=O)Nc2ccc(Cl)cc2)sc1C | 73% | 42% |  |  | 
COc1ccc(S(=O)(=O)NC(=O)Nc2ccc(Cl)cc2)s1 | 100% | 93% | 62% | 450 mg/kg | 
CCc1sc(S(=O)(=O)NC(=O)Nc2ccc(Cl)cc2)cc1C | 58% | 26% |  |  | 
CCc1ccsc1S(=O)(=O)NC(=O)Nc1ccc(Cl)cc1 | 25% | 21% |  |  | 
O=C(Nc1ccc(Cl)c(Cl)c1)NS(=O)(=O)c1cc2c(s1)CCCC2 |  |  |  |  | 44%
